From article PMC4423805 (Science (New York, N.Y.), 2015)

Columns and labels:
[1] = target: CBFβ-SMMHC binding to the RUNX1 Runt domain; test: FRET assay of CBFβ-SMMHC binding to RUNX1 Runt domain; conditions: read-out: FRET IC50; 10 nM Cerulean-Runt domain and 10 nM Venus-CBFβ-SMMHC
How it was run: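 FRET binding assay with 10 nM Cerulean-RUNX1 Runt domain and 10 nM Venus-CBFβ-SMMHC titrated with test compound. Read-out is the emission intensity ratio at 525/474 nm. Untagged CBFβ (100 and 1000 nM) served as a dissociation reference. IC50 was fitted from the mean and SD of three independent measurements.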

[2] = system: CBFβ; test: 15N-1H HSQC / STD NMR binding to CBFβ; conditions: upon addition of compound
[3] = system: Runt domain; test: 15N-1H HSQC / STD NMR binding to Runt domain
[4] = Pharmacokinetics in mouse plasma; assay type: in vivo
[5] = Stability in liver microsomes; assay type: in vitro ADME
[6] = system: primary human inv(16) AML samples; test: Colony-forming units, primary inv; assay type: cell-based
How it was run: (§1)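 Colony-forming unit assays on CD34+ purified primary human cells treated with the test compound at set concentrations (5 and 10 μM cited for inv(16) samples): inv(16) AML, normal-karyotype AML, or cord blood. Colonies are expressed as percent of DMSO vehicle control. Assays were run in triplicate, with SD; significance by unpaired t-test.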

[7] = target: CBFβ-SMMHC; test: Isothermal titration calorimetry; assay type: binding; conditions: read-out: dissociation constant (KD), ITC
[8] = system: ME-1 cells; test: Annexin V and 7AAD viability staining, ME-1; assay type: cell-based, human; conditions: read-out: ME-1 cell growth IC50, 48 hours
How it was run: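 ME-1 inv(16) cells exposed to the test compound across a dose range for 48 hours, then scored by annexin V and 7AAD viability staining. Values are normalized to the DMSO-treated group. Each point is the mean of triplicate experiments, with SD.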

[9] = system: normal human bone marrow cells; test: MTT assay, normal human bone marrow cells; assay type: cell-based; conditions: read-out: IC50 in normal human bone marrow cells, 48 hours
How it was run: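 Normal human bone marrow cells treated with a dose range of test compound for 48 hours and assessed by MTT conversion. Values are normalized to the DMSO-treated group. Each point is the mean of triplicate experiments, with SD.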

[10] = system: 11 human leukemia cell lines; test: Panel of 11 human leukemia cell lines; assay type: cell-based
[11] = system: CBFβ-SMMHC-RUNX1 binding; test: Coimmunoprecipitation of CBFβ-SMMHC-RUNX1 in ME-1 cells; assay type: cell-based, human; conditions: 1 μM, 6 hours
How it was run: (§2)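 ME-1 cells treated with 1 μM test compound for 3 and 6 hours. RUNX1 association with CBFβ and with CBFβ-SMMHC was assessed by coimmunoprecipitation, and binding was quantified from three experiments.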

[12] = system: CBFβ-RUNX1 binding; test: Coimmunoprecipitation of CBFβ-RUNX1 in ME-1 cells; assay type: cell-based, human; conditions: 1 μM
How it was run: as §2

[13] = system: RUNX1, CBFβ, and CBFβ-SMMHC; test: Protein stability of RUNX1, CBFβ and CBFβ-SMMHC; assay type: cell-based
[14] = system: RUNX1 occupancy at RUNX3, CSF1R, and CEBPA promoters; test: Chromatin immunoprecipitation of RUNX1 occupancy, ME-1 cells; assay type: cell-based, human; conditions: 6 hours
How it was run: (§3)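 Chromatin immunoprecipitation of RUNX1 at the RUNX3, CSF1R and CEBPA loci in ME-1 and U937 cells treated with 1 μM test compound for 6 hours. Occupancy is expressed as fold enrichment relative to DMSO-treated cells. Data are means of triplicate experiments with SD; significance by unpaired t-test.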

[15] = system: RUNX1 occupancy at RUNX3, CSF1R, and CEBPA promoters; test: Chromatin immunoprecipitation of RUNX1 occupancy, U937 cells; assay type: cell-based, human; conditions: inv(16)-negative U937 cells, 1 μM
How it was run: as §3

[16] = system: expression of RUNX3, CSF1R, and CEBPA; test: qRT-PCR expression of RUNX1 target genes, ME-1 cells; assay type: cell-based, human; conditions: 6 or 12 hours
How it was run: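 qRT-PCR of RUNX3, CSF1R, CEBPA and control gene PIN1 in ME-1 and U937 cells treated with 1 μM test compound for 6 and 12 hours. Expression is normalized to the DMSO control group. Data are means of triplicate experiments with SD; significance by unpaired t-test.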

[17] = system: Cbfb+/MYH11:Ras+/G12D leukemic cells; test: inv; assay type: in vivo, mouse; conditions: 200 mg/kg of body weight per day for 10 days, days 5 to 15 posttransplantation
How it was run: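 Mice (n = 11 per group) were transplanted with 2 × 10^3 Cbfb+/MYH11;Ras+/G12D leukemic cells. After 5 days for engraftment, they received DMSO vehicle or 200 mg/kg/day test compound for 10 days (days 5–15 post-transplant). Disease latency was followed by Kaplan-Meier survival.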

[18] = Toxicity after 7 days of administration; assay type: in vivo
[19] = system: primary human inv(16) AML samples; test: Viability; assay type: cell-based; conditions: 48 hours, 5 and 10 μM
How it was run: (§4)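 Primary human AML cells treated with test compound at set concentrations for 48 hours, and viability read by annexin V/7AAD relative to DMSO vehicle. Inv(16) material comprised four CD34+ purified samples; normal-karyotype AML samples were used as given. Each sample was the average of duplicate treatments, with mean and SD across samples.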

[20] = system: primary human AML samples with normal karyotype; test: Viability; assay type: cell-based; conditions: 48 hours
How it was run: as §4

[21] = system: primary human AML samples with normal karyotype; test: Colony-forming units, normal karyotype AML samples; assay type: cell-based
How it was run: as §1

[22] = system: CD34+ cord blood cells; test: Colony-forming units, CD34+ cord blood cells; assay type: cell-based, human
How it was run: as §1

[23] = target: RUNX1, endogenous in ME-1 cells (human (endogenous in ME-1)) (UniProt Q01196); test: co-IP
Sequence of RUNX1, endogenous in ME-1 cells (human (endogenous in ME-1)) (Q01196 whole entry): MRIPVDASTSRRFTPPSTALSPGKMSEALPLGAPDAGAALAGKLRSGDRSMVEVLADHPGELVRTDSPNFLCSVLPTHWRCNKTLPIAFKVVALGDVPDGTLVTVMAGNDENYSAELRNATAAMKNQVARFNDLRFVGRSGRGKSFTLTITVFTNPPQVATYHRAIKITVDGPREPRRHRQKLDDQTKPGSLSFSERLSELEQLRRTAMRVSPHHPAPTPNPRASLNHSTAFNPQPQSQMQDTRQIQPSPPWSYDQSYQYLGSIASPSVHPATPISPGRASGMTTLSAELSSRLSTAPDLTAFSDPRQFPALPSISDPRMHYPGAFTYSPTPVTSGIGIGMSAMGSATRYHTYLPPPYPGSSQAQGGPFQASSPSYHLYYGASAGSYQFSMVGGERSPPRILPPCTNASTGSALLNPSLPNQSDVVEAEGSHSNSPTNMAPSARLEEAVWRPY

Sequence of CBFβ-SMMHC (Q13951 1-165 limits assumed): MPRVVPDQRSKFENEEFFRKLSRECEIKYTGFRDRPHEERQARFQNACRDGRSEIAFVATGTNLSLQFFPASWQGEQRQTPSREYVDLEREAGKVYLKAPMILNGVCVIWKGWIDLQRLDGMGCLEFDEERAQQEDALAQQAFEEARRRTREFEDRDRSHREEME

## COc1ccc2nc(-c3ccccn3)[nH]c2c1 [AI-4-57]
[1]
  IC50: 22000 ± 8000 nM
[2]
  chemical shift changes in HSQC spectrum of CBFβ: chemical shift perturbations
[3]
  interaction with Runt domain by NMR: No interaction was observed
[4]
  half-life (t½): 0.617 h

## FC(F)(F)Oc1ccc2nc(-c3ccccn3)[nH]c2c1 [AI-10-47]
[1]
  IC50: 2000 ± 30 nM
[5]
  stability in liver microsomes: reduced the metabolic liability
[6]
  change in CFUs of inv(16) AML cells: no change

## AI-10-49
[1]
  IC50: 260 ± 10 nM
[7]
  Kd: 168 nM
[8]
  IC50: 600 nM
[9]
  IC50: > 25000 nM
[4]
  half-life (t½): 6.33 h
[10]
  sensitivity of leukemia cell line panel: ME-1 cells were the only cell line highly sensitive
[11]
  dissociation of RUNX1 from CBFβ-SMMHC: 90%
[12]
  effect on CBFβ-RUNX1 association: only a modest effect
[13]
  stability of RUNX1, CBFβ, and CBFβ-SMMHC: not affected
[14]; 1 μM, relative to DMSO
  RUNX1 occupancy at CEBPA promoter: 8 fold
  RUNX1 occupancy at CSF1R promoter: 2.2 fold
  RUNX1 occupancy at RUNX3 promoter: 8 fold
[14]
  RUNX1 occupancy at control loci: no enrichment was observed
[15]
  RUNX1 occupancy increase in U937 cells: Neither
[16]; 1 μM
  expression of RUNX3, CSF1R, and CEBPA: increased expression
[16]
  expression of control gene PIN1: no effect
[17]
  median latency (survival): 61 days
[18]
  toxicity: no evidence of toxicity
[19]
  viability of inv(16) patient cells: reduced
[20]
  viability of normal karyotype AML samples: not affected
[6]; 5 μM
  inhibition of CFUs of inv(16) AML cells: 40%
[6]; 10 μM
  inhibition of CFUs of inv(16) AML cells: 60%
[21]
  change in CFUs of AML cells with normal karyotype: no change
[22]
  change in CFUs of CD34+ cord blood cells: no change

## CBFβ-SMMHC, endogenous in ME-1 cells
[23]
  percent dissociation with AI-10-49 (1 μM, 6 hours): 90%
